Rows were chosen to be rich in hits. Some 2.5% of all compounds tested hit in one or more screens of this group.
proKLK7 act = proKLK7 (human) activation, primary screen; purified proKLK7, EDANS-DABCYL substrate fluorescence; 100% is mature enzyme control, 0% vehicle; 0.9% of 370,000 active; activation, % at 7 µM; P49862; AID 652039;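 active means activation above the mean of all tested compounds plus 3 SD, computed per campaign excluding outliers beyond control limits, cut at about 13% in these data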
NR2E3 ag-1 = activates human NR2E3 receptor; Q9Y5X4; CHO-S Gal4-NCOR/VP16-NR2E3 two-hybrid, luciferase; inhibition of corepressor binding, % at 3.98 µM; 0.35% of 360,000 active; AID 602229;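 active means inhibition above the mean of all tested compounds plus 3 SD, cut at about 70% in these data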;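 further: 0% = DMSO with NR2E3 transfected cells and 100% = cells lacking NR2E3 construct; higher means lower luciferase signal from less NR2E3 corepressor binding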
ADAM10 inh = inhibitors of human ADAM10; inhibition, % at 7 µM; recombinant ADAM10, EDANS/DABCYL FRET peptide cleavage, 3 h; 0.62% of 370,000 active; O14672;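 active means inhibition above a per-campaign cutoff equal to the mean of compounds falling between control-based bounds plus 3 SD, cut at about 20% in these data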;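 further: 0% = DMSO wells while the 100% control is not disclosed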
NR2E3 ag-2 = agonists of human nuclear receptor NR2E3; Q9Y5X4; GST-NR2E3/biotin-RetCOR TR-FRET, 1536-well; inhibition of corepressor binding, % at 4.78 µM; 0.12% of 320,000 active; AID 2300;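 active means percent inhibition above the cutoff of mean plus 3 SD of all tested compounds, set per screening campaign, cut at about 20% in these data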;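 further: 0% = DMSO wells and 100% = biotin wells as full block of FRET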
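Material: NR2E3–RetCOR corepressor complex / Incubation: Compound–protein incubation for 5 h at 4 °C / Dosing: compound at 4.8 µM, single dose / Detection: time-resolved FRET / Benchmarks: high control biotin, low control 0.6% DMSO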
ADAM17 inh = inhibitors of human ADAM17. P78536. recombinant ADAM17, EDANS/DABCYL FRET peptide cleavage. inhibition, % at 6.95 µM. 0.83% of 370,000 active. AID 720648;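 active means inhibition above the mean of compounds lying between control limits plus 3 SD, set per campaign, cut at about 8.5% in these data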;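 further: 0% = DMSO-only wells as the low control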
Target sequence (P78536 215-824 limits assumed): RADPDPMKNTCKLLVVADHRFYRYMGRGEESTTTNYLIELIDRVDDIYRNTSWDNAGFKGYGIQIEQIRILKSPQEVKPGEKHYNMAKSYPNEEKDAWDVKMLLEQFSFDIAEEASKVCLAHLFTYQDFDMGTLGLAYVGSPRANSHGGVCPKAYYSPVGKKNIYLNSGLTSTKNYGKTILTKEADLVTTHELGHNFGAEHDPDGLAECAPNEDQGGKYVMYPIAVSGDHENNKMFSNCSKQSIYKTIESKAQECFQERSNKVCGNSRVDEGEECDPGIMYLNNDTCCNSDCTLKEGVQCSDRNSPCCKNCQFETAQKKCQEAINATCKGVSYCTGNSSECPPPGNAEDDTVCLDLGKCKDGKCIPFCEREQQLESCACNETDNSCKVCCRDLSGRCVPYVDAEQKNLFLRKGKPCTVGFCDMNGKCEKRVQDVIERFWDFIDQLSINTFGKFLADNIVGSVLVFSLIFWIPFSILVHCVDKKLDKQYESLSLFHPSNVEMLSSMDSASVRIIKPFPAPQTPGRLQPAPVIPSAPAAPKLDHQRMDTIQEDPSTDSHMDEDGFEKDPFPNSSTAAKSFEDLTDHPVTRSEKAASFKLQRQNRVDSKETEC
GASC-1 inh = blocks human GASC-1 demethylase activity; GST-JMJD2C(1-420) H3K9me3 demethylation, DELFIA europium; inhibition, % at 2.35 µM; Q9H3R0; 0.069% of 330,000 active;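 active means more than half of a compound's replicate wells show inhibition beyond 50%, single wells judged on their own value; inconclusive means some, but no more than half, of replicates pass 50% inhibition; inactive means no replicate passes 50% inhibition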;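 further: signal counts dimethyl H3K9 product captured on neutravidin plate; 0% = median of DMSO wells and 100% = 0.3 times that DMSO median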
ADAM10 counter = counter-screen for ADAM17 exosite inhibitors: inhibitors of human ADAM10 | shares compounds with ADAM17 inh | 47% of 2,900 active | inhibition, % at 6.95 µM | recombinant ADAM10, EDANS/DABCYL FRET peptide cleavage, 3 h | AID 743256;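 active means mean inhibition over the triplicate runs exceeds the activity threshold set in the earlier primary screen, cut at about 20% in these data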;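 further: 0% = DMSO wells and 100% = marimastat wells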
ADAM17 confirm = human ADAM17 inhibition, confirmation; shares compounds with ADAM17 inh; recombinant ADAM17, EDANS/DABCYL QFRET peptide cleavage; inhibition, % at 6.95 µM; 65% of 2,900 active;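 active means mean inhibition across replicates above the hit cutoff set in the primary screen, cut at about 8.5% in these data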;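 further: 0% = DMSO wells and 100% = marimastat wells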
* hit, by the source's call; i = inactive; ? = inconclusive; / = not tested or not shown.

SMILES | proKLK7 act | NR2E3 ag-1 | ADAM10 inh | NR2E3 ag-2 | ADAM17 inh | GASC-1 inh | ADAM10 counter | ADAM17 confirm
O=C(Nc1ccc([N+](=O)[O-])cc1)Nn1cnnc1 | 0 | -8 | 6 | 0 | 10* | -11 | 5 | 8
COCCNC(=S)N(C)[C@H]1C[C@H]2c3[nH]c4c(-c5ccc6c(c5)OCO6)cccc4c3CCN2C[C@H]1[C@H](C)O | 1 | / | -1 | / | 3 | / | / | /
CC1(C)C[C@H]2C3=CCC4[C@@]5(C)CC[C@H](O[C@@H]6O[C@H](C(=O)O)[C@@H](O)[C@H](O)[C@H]6O)[C@@](C)(CO)C5CC[C@@]4(C)[C@]3(C)C[C@H](O)[C@@]2(CO)[C@@H](O)[C@@H]1O (stereo partly drawn) | -1 | -4 | 1 | / | 0 | 3 | / | /
CN(C)S(=O)(=O)c1cccc(NC(=O)c2ccc(COc3ccccc3)cc2)c1 | 0 | -29 | 18 | 2 | 9.6* | 19 | 24* | 14*
OCCCn1c(C2CCCN2c2nc(-c3ccc(F)cc3)cs2)nc2cc(Cl)c(Cl)cc21 (stereo not drawn) | -1 | -23 | 12 | 4 | 9.5* | -2 | 19 | 11*
O=C(OCC(=O)N1CCC(Cc2ccccc2)CC1)c1ccccc1NCCO | -10 | -5 | i | -1 | -393 | -6 | / | /
Cc1cc(C(=O)CSc2nnc(-c3ccc(Cl)cc3)n2C)c(C)n1CC1CCCO1 (stereo not drawn) | -1 | 7 | -5 | 1 | -4 | -3 | / | /
C(=NN1CCCCCC1)c1cccc2ccccc12 | -1 | 6 | -2 | / | -6 | / | / | /
O=c1ccn([C@@H]2O[C@H](CNCc3ccc(-c4cc(C(F)(F)F)ccc4Cl)o3)[C@@H](O)[C@H]2O)c(=O)[nH]1 | 0 | -14 | -11 | / | -4 | / | / | /
CC(O)(c1ccc(F)c(F)c1)c1nc(-c2cccc(F)c2)cs1 (stereo not drawn) | 0 | -19 | 6 | / | 4 | / | / | /
CC(C)Cc1ccc(CN2CCCC(NC(=O)CSc3nncn3C)C2)cc1 (stereo not drawn) | 0 | -3 | 1 | 0 | -2 | -10 | / | /
Cc1nc2ccccc2c(=O)n1N(c1ccccc1)c1ccccc1 | 0 | -14 | 1 | -2 | -3 | -11 | / | /
CN1[C@H](Cc2ccccc2)COc2cc(N3CCSCC3)ccc2S1(=O)=O | 0 | / | 11 | / | 2 | / | / | /
Cc1cc2cc(CN(CCCO)S(=O)(=O)c3cccc4nsnc34)c(=O)[nH]c2cc1C | 0 | -5 | 13 | 2 | 10* | -15 | -2 | 5
CCNC(=S)N1CCc2cc(OC)c(OC)cc2C1COc1ccc(OC)cc1 (stereo not drawn) | 0 | -19 | 4 | 3 | 3 | -12 | / | /
CCOC(=O)CCC(=O)NNC(=O)COc1ccc(C(C)C)cc1Br | 0 | 13 | 3 | 3 | 2 | -1 | / | /
O=C(O)CC(CC(=O)N1CCN(C(=O)c2ccco2)CC1)c1ccccc1 (stereo not drawn) | 1 | -9 | 1 | -2 | 4 | -5 | / | /
Cc1cc(NC(=O)COC(=O)c2cc([N+](=O)[O-])ccc2N2CCOCC2)ccc1Br | -1 | -2 | 16 | -3 | 8.7* | 2 | 46* | 19*
O=C(NCCCc1ccccc1)[C@H](Cc1c[nH]c2ccccc12)NC1(C(=O)NCCc2c[nH]c3ccccc23)CCOCC1 | / | / | 12 | / | 7 | / | / | /
O=S(=O)(c1ccccc1)N1CCN=C1SCc1ccc(Cl)c(Cl)c1 | 0 | 7 | 13 | 1 | 5 | 8 | / | /
Cc1cnc(C(=O)N(c2ccc(N3CCOCC3)cc2)C2C(=O)Nc3ccccc3N=C2c2ccc3c(c2)OCO3)cn1 (stereo not drawn) | 1 | -33 | 7 | / | 11* | / | 11 | 9.8*
N#Cc1sc2nc(N3CCCCC3)c3c(c2c1N)CCCC3 | 0 | -25 | -43 | 3 | -15 | -19 | / | /
Cc1noc(C)c1COC(=O)C1CCN(S(=O)(=O)c2c(Cl)cccc2Cl)CC1 | 0 | -29 | -7 | 4 | 0 | 1 | / | /
Cc1cccc(C(=O)Nc2cccc3cccnc23)c1 | 0 | -75 | 4 | / | 1 | -4 | / | /
CCOC(=O)NCc1ccc(S(=O)(=O)Nc2ccc(C)cc2)cc1 | 0 | -9 | 14 | -2 | 11* | 9 | 5 | 4
SMILES | proKLK7 act | NR2E3 ag-1 | ADAM10 inh | NR2E3 ag-2 | ADAM17 inh | GASC-1 inh | ADAM10 counter | ADAM17 confirm
O=C(Nc1cccc(-c2csc(-c3ccccc3)n2)c1)c1cccs1 | -9 | -123 | 19 | 4 | 9.8* | 14 | 19 | 12*
O=C(Nc1ccccc1)c1cc(C2CCCCN2S(=O)(=O)c2ccccc2)on1 (stereo not drawn) | -1 | -31 | 15 | / | 12* | / | 13 | 8
O=C(OCC(O)COC(=O)c1cccnc1)c1cccnc1 | 0 | 11 | 1 | 1 | -2 | -24 | / | /
Cc1cc(N2C(=O)C(O)=C(C(=O)c3ccco3)C2c2ccc(Cl)cc2)no1 (stereo not drawn) | 1 | -2 | -5 | 17 | -5 | 6 | / | /
OC[C@@H]1CN(Cc2cccs2)C[C@H](n2cnc3c(NCc4ccncc4)ncnc32)O1 | 0 | -6 | -2 | / | 1 | / | / | /
CCC(=O)NNC(=O)c1cc(COc2cc(Cl)cc(Cl)c2)on1 | 1 | 4 | 5 | 2 | -2 | 4 | / | /
CC(C)CNS(=O)(=O)c1ccc(CCC(=O)Nc2cc(Cl)ccc2Oc2ccccc2)cc1 | -5 | 23 | 19 | 1 | 9.7* | -4 | 39* | 21*
CCOc1ccccc1NC(=O)C(OC(=O)c1ccc(O)cc1)c1ccccc1 (stereo not drawn) | 0 | -11 | 19 | -3 | 9.6* | 1 | 33* | 20*
COc1ccc(CN2C(=O)CSCC2(C)C(=O)Nc2ccc3c(c2)OCCO3)cc1 (stereo not drawn) | 0 | / | -18 | / | -4 | / | / | /
Cc1[nH]c2ccc(C(=O)NCCCN(C)C3CCCCC3)cc2c1C | 1 | -1 | 0 | -2 | 8.7* | 34 | -49 | -10
Cc1cc(C(=O)Cn2nnc(-c3ccc(Cl)cc3)n2)c(C)n1CC1CCCO1 (stereo not drawn) | 0 | 30 | 10 | 2 | 9.0* | 5 | 17 | 9.6*
O=C1NC(Cc2ccccc2)c2nc3ccc(F)cc3c(=O)n2-c2cc(Cl)ccc21 (stereo not drawn) | 1 | / | 6 | / | 13* | 6 | -6 | 1
CCCCC(=O)N(C)c1c(CC)nc2c(OCC3CCCCC3)cccn12 | 1 | -22 | 5 | / | 9.7* | / | 0 | 3
